Data set [1] can be described thus: Cytotoxicity against BALB/c mouse splenocytes at 10 ug/ml by MTT assay. The data set is classed as cell-based. As to conditions: splenocyte. The essentials:
(§1)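 Run in parallel with the proliferation assay on splenocyte cultures without Con-A, with MTT colourimetric read-out. Cytotoxicity % = [1 − OD(cells+compd)/OD(cells)] × 100.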

The nature of data set [2]: Cytotoxicity against BALB/c mouse splenocytes at 1 ug/ml by MTT assay. It counts as cell-based. As to conditions: splenocyte. In short, it runs like this: as §1
A short description of data set [3]: Inhibition of concanavalin A-stimulated lymphoproliferation in BALB/c mouse splenocytes at 10 ug/ml by MTT assay. It counts as functional. To be noted: Splenocyte.
Data set [4] is described as follows: Inhibition of concanavalin A-stimulated lymphoproliferation in BALB/c mouse splenocytes at 1 ug/ml by MTT assay. The data set is classed as functional. To be noted: Splenocyte. (Tetrazolium dyes change colour on reduction, which living cells bring about.)
Data set [5] concerns Macrophage. Briefly: Increase in nitric oxide production in LPS-pre-stimulated rat alveolar macrophages. The data set is classed as functional, cell-based.
The test system of data set [6] is Macrophage. Briefly: Increase in nitric oxide production in normal rat alveolar macrophages. It counts as functional, cell-based.
Data set [7] has as its system Lymphocyte. Briefly: Reduction of rat lymphocyte stimulation by Graft-vs-Host assay relative to cyclophosphamide. The arrangement: scale not given: the % may be the effect or the level left. It counts as functional. In short, it runs like this: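 In a Graft-vs-Host assay measuring immunosuppressant ability, cyclophosphamide at 100 mg/kg/day served as the reference drug.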

Data set [8] deals with Macrophage. Briefly: Increase in nitric oxide production in LPS-pre-stimulated rat alveolar macrophages at 100 ug/ml. The data set is classed as functional.
Data set [9] concerns Macrophage. Briefly: Increase in nitric oxide production in LPS-pre-stimulated rat alveolar macrophages at 10 ug/ml. It counts as functional.

The source made the active and inactive calls. The rule behind the calls is not given here.

In the case of `CCCCCCCCCCCCCCC(CN(CC)CC)NC(=O)OC(C)(C)C` (stereo not given), the figures for the Activity in [1] and in [2] were 7.8% and 6.5%, respectively. This compound gave an inhibition at 10 µg/mL in data set [3] of 89.5%. The same compound came in with an inhibition at 1 µg/mL in data set [4] of 65.2%.

On to `CCCCCCCCCCCCCCC(N)CN(CC)CC` (stereo not given), for which the Activity was determined as 24.2% in data set [1] and 1.7% in [2]. The inhibition at 10 µg/mL in [3] turned out to be 84.5%. In [4], this compound returned an inhibition at 1 µg/mL of 74.2%. For the same compound, the outcome in data set [5] and in data set [6] was inactive.

In the case of `CCCCCCCCCCCCCCC(N)CO` (stereo not given), the Activity in data set [1] was determined as 20.2%; in [2], 15.1%. For the same compound, the inhibition at 10 µg/mL in data set [3] was 72.4%. Moreover, in data set [4], at 1 µg/mL the inhibition was 68.7%.

In turn, `CCCCCCCCCCCCCCC(CO)NC(=O)CCCC(=O)OC` (stereo not given) showed an Activity in [1] of 18.9%. Moreover, 10 µg/mL produced 50.2% inhibition in [3].

As for `CCCCCCCCCCCCCCC(CN)NC(=O)OC(C)(C)C` (stereo not given), the Activity in data set [1] came out at 4.3%; in data set [2] it was 4.2%; in data set [7], 32%; in data set [8], 29%; in data set [9], 20%. Further, in [3], at 10 µg/mL the inhibition was 81.2%. The compound further gave an inhibition at 1 µg/mL in data set [4] of 73.4%. Moreover, the result in [6] was inactive.

In [1], `CCCCCCCCCCCCCCC(CO)N(CCCC)CCCC` (stereo not given) showed an Activity of 11.7%. This compound came in with an inhibition at 10 µg/mL in data set [3] of 50.3%.

As for `CCCCCCCCCCCCCCC(COCc1ccccc1)N(CC)CC` (stereo not given), the Activity in data set [1] came out at 15.6%; in data set [2], 14.1%. The compound also gave an inhibition at 10 µg/mL in data set [3] of 72.6%. Further, the inhibition at 1 µg/mL in data set [4] was 71.6%.

Turning to `CCCCCCCCCCCCCCC(NCCCC)C(=O)O` (stereo not given), the Activity in [1] was 5.1%. The compound also returned an inhibition at 10 µg/mL in data set [3] of 32.9%.

As for `CCCCCCCCCCCCCCC(COCc1ccccc1)NC(=O)CCCC(=O)O` (stereo not given), the figures for the Activity in [1] and in [2] were 6.4% and 0%, respectively. Besides, in [3], testing at 10 µg/mL gave an inhibition of 65.4%. The same compound returned an inhibition at 1 µg/mL in [4] of 27.8%. Further, the outcome in data set [5] and in data set [6] was inactive.

Take `CCCCCCCCCCCCCCC(CO)NCCCCCCCCCC` (stereo not given): the Activity is 12.6% in data set [1] and 6.6% in [2]. Moreover, the inhibition at 10 µg/mL in data set [3] is 59.8%. In addition, the inhibition at 1 µg/mL in data set [4] was found to be 12%.

Consider `CCCCCCCCCCCCCCC(COCc1ccccc1)NC(=O)CCCC(=O)OC` (stereo not given), for which the Activity in [1] came to 2.5%. The compound further came in with an inhibition at 10 µg/mL in data set [3] of 3.4%. Further, the outcome in data set [5] and in data set [6] was inactive.

Regarding `CCCCCCCCCCCCCCC(CNC(=O)CCCC(=O)O)NC(=O)OC(C)(C)C` (stereo not given), the Activity was 1.2% in data set [1] and 0% in data set [2]. In [3], this compound gave an inhibition at 10 µg/mL of 80.8%. The inhibition at 1 µg/mL in [4] amounted to 19.3%. The result in [5] was inactive.

`CCCCCCCCCCCCCCC(N)CNC(=O)CCCC(=O)O` (stereo not given): the Activity in data set [1] came out at 12.8%. For the same compound, the inhibition at 10 µg/mL in data set [3] worked out at 51%. The outcome in data set [5] and in data set [6] was inactive.

On to `CCCCCCCCCCCCCCC(CO)NCC` (stereo not given), for which the Activity in data set [1] amounted to 17.1%; in data set [2] it was 10.5%. Further, the inhibition at 10 µg/mL in [3] came out at 72.9%. In data set [4], this compound came in with an inhibition at 1 µg/mL of 68.4%.

Turning to `CCCCCCCCCCCCCCC(CO)N(CC)CC` (stereo not given), the Activity in data set [1] is reported as 12.8%; in data set [2], 7.5%. This compound also returned an inhibition at 10 µg/mL in [3] of 79.5%. 1 µg/mL produced 74.8% inhibition in data set [4].

In data set [1], `CCCCCCCCCCCCCCC(C(=O)O)N(CC)CC` (stereo not given) returned an Activity of 12.1%. This compound registered an inhibition at 10 µg/mL in [3] of 43.1%.

On to `CCCCCCCCCCCCCCC(CO)NCCCC` (stereo not given), for which the Activity in data set [1] was 16.4%. Further, 10 µg/mL produced 49.1% inhibition in data set [3].

On to `CCCCCCCCCCCCCCC(CO)NCCCCCC` (stereo not given), for which the Activity is recorded as 14.6% in data set [1], 5% in [2], 63% in data set [7] and 25% in [8]. Besides, the inhibition at 10 µg/mL in [3] was 78.4%. This compound had an inhibition at 1 µg/mL in [4] of 74.1%. Also, the outcome in data set [6] was inactive.

Take `CCCCCCCCCCCCCCC(COCc1ccccc1)NCC` (stereo not given): in data set [1], the Activity was 11.9%. For the same compound, the inhibition at 10 µg/mL in data set [3] is 49.8%.

The compound `CCCCCCCCCCCCCCC(N)CN` (stereo not given) came in with an Activity in data set [1] of 2.5%. In addition, in [3], the inhibition at 10 µg/mL amounted to 50.1%.

Turning to `CCCCCCCCCCCCCCC(C(=O)O)N(CCCC)CCCC` (stereo not given), the Activity in data set [1] is listed as 12.5%. In addition, in data set [3], the inhibition at 10 µg/mL amounted to 47.8%.

Turning to `CCCCCCCCCCCCCCC(N)COCc1ccccc1` (stereo not given), the values for the Activity in data set [1] and in data set [2] were 12.2% and 0%, respectively. For the same compound, the inhibition at 10 µg/mL in data set [3] amounted to 79.1%. In data set [4], this compound gave an inhibition at 1 µg/mL of 0%. For the same compound, the result in data set [5] and in [6] was inactive.

With `CCCCCCCCCCCCCCC(CO)NC(=O)CCCC(=O)O` (stereo not given), the Activity in data set [1] was found to be 14.5%. In addition, the inhibition at 10 µg/mL in data set [3] is 49.1%.

In [1], `CCCCCCCCCCCCCCC(NC(=O)OC(C)(C)C)C(=O)O` (stereo not given) displayed an Activity of 5.1%. The same compound gave an inhibition at 10 µg/mL in data set [3] of 32.9%.

Usually inhibition stands for the percentage by which the read-out fell short of the control.

Source of the values: ChEMBL document CHEMBL1146160, “Synthesis and evaluation of some lipidic aminoalcohols and diamines as immunomodulators” (Bioorg Med Chem Lett, 2006).
